Source: ChEMBL document CHEMBL1157638, “Fluorescent epigenetic small molecule induces expression of the tumor suppressor ras-association domain family 1A and inhibits human prostate xenograft” (J Med Chem, 2010)
Calls of active or inactive are those of the source. The rule behind the calls is not given here.

Assays:
[1] = Growth inhibition of human […] cells assessed as cell growth at 1 uM relative to untreated control; assay type: functional; conditions: read-out: Activity
[2] = test system: CAKI-1; test: Growth inhibition of human Caki1 cells assessed as cell growth at 10 uM relative to untreated control; assay type: functional; conditions: read-out: Activity
Procedure, shortened: (§1)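 Run externally at the National Cancer Institute as a 59-cell-line panel screen, with concentrations up to 100 μM. Growth was scored relative to control, where negative growth or total cell kill was possible. Data are in the Supporting Information.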

[3] = test system: LOX IMVI; test: Growth inhibition of human LOXIMVI cells assessed as cell growth at 10 uM relative to untreated control; assay type: functional; conditions: read-out: Activity
[4] = test system: HT-29; test: Growth inhibition of human HT-29 cells assessed as cell growth at 10 nM relative to untreated control; assay type: functional; conditions: read-out: Activity
[5] = test system: UACC-62; test: Growth inhibition of human UACC62 cells assessed as cell growth at 10 uM relative to untreated control; assay type: functional; conditions: read-out: Activity
[6] = test system: SK-MEL-2; test: Growth inhibition of human SK-MEL-2 cells assessed as cell growth at 1 nM relative to untreated control; assay type: functional; conditions: read-out: Activity
[7] = test system: MOLT-4; test: Growth inhibition of human MOLT4 cells assessed as cell growth at 1 nM relative to untreated control; assay type: functional; conditions: read-out: Activity
[8] = test system: A498; test: Growth inhibition of human A498 cells assessed as cell growth at 100 nM relative to untreated control; assay type: functional; conditions: read-out: Activity
[9] = test system: HOP-92; test: Growth inhibition of human HOP92 cells assessed as cell growth at 10 uM relative to untreated control; assay type: functional; conditions: read-out: Activity; procedure, shortened: as §1
[10] = test system: SNB-19; test: Growth inhibition of human SNB19 cells assessed as cell growth at 100 nM relative to untreated control; assay type: functional; conditions: read-out: Activity
[11] = test system: HOP-62; test: Growth inhibition of human HOP62 cells assessed as cell growth at 10 uM relative to untreated control; assay type: functional; conditions: read-out: Activity; procedure, shortened: as §1
[12] = test system: HT-29; test: Growth inhibition of human HT-29 cells; assay type: functional
[13] = test system: OVCAR-3; test: Growth inhibition of human OVCAR-3 cells assessed as cell growth at 1 uM relative to untreated control; assay type: functional; conditions: read-out: Activity
[14] = test system: IGROV-1; test: Growth inhibition of human IGROV1 cells assessed as cell growth at 1 uM relative to untreated control; assay type: functional; conditions: read-out: Activity
[15] = test system: PC-3; test: Cytostatic against human PC3 cells up to 30 uM after 24 hrs by trypan blue exclusion method; assay type: functional, cell-based
Procedure, shortened: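 PC-3 cells were seeded in triplicate at 1.5 × 10⁴ cells/well and grown in phenol red-free IMEM with 10% FBS at 37 °C, 5% CO₂. After 24 h they were treated with DMSO or 1, 5, 15, 30 or 60 μM compound for 24 h. Cells were then trypsinized, and live and dead cells were counted by 0.4% trypan blue exclusion on a hemocytometer. Values are mean ± SEM of three independent observations.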

[16] = test system: SK-MEL-28; test: Growth inhibition of human SK-MEL-28 cells assessed as cell growth at 10 uM relative to untreated control; assay type: functional; conditions: read-out: Activity
[17] = test system: PC-3; test: Increase in RASSF1A gene expression in human PC3 cells at 5 uM after 3 days hrs by RT-PCR; assay type: functional, cell-based
Procedure, shortened: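 PC-3 cells incubated 3 days with compound, then RNA extracted with TRIzol. 500 ng total RNA reverse-transcribed with random hexamers. RASSF1A amplified with previously described primers and conditions. Products run on 1.5% agarose and stained with ethidium bromide. Bands quantified by densitometry against untreated cells, with RASSF1A re-expression from the reference alkaloid set to 100%.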

[18] = test system: OVCAR-5; test: Growth inhibition of human OVCAR5 cells assessed as cell growth at 1 uM relative to untreated control; assay type: functional; conditions: read-out: Activity
[19] = test system: BT-549; test: Growth inhibition of human BT549 cells assessed as cell growth at 10 uM relative to untreated control; assay type: functional; conditions: read-out: Activity
[20] = test system: SF-539; test: Growth inhibition of human SF539 cells assessed as cell growth at 1 uM relative to untreated control; assay type: functional; conditions: read-out: Activity
[21] = Growth inhibition of human Hs 578T cells assessed as cell growth at 10 uM relative to untreated control; assay type: functional; conditions: read-out: Activity
[22] = test system: SW-620; test: Growth inhibition of human SW620 cells; assay type: functional
[23] = test system: K562; test: Growth inhibition of human K562 cells assessed as cell growth at 1 uM relative to untreated control; assay type: functional; conditions: read-out: Activity
[24] = Growth inhibition of human Hs 578T cells assessed as cell growth at 1 uM relative to untreated control; assay type: functional; conditions: read-out: Activity
[25] = test system: NCI-H23; test: Growth inhibition of human NCI-H23 cells assessed as cell growth at 1 uM relative to untreated control; assay type: functional; conditions: read-out: Activity
[26] = test system: MDA-MB-435; test: Growth inhibition of human MDA-MB-435 cells assessed as cell growth at 10 nM relative to untreated control; assay type: functional; conditions: read-out: Activity
[27] = test system: EKVX; test: Growth inhibition of human EKVX cells assessed as cell growth at 100 nM relative to untreated control; assay type: functional; conditions: read-out: Activity; procedure, shortened: as §1
[28] = test system: NCI-H23; test: Growth inhibition of human NCI-H23 cells; assay type: functional
[29] = test system: NCI/ADR-RES; test: Growth inhibition of human NCI/ADR-RES cells assessed as cell growth at 1 uM relative to untreated control; assay type: functional; conditions: read-out: Activity
[30] = test system: IGROV-1; test: Growth inhibition of human IGROV1 cells; assay type: functional
[31] = test system: NCI-H460; test: Growth inhibition of human NCI-H460 cells assessed as cell growth at 10 nM relative to untreated control; assay type: functional; conditions: read-out: Activity
[32] = test system: UO-31; test: Growth inhibition of human UO31 cells assessed as cell growth at 100 nM relative to untreated control; assay type: functional; conditions: read-out: Activity
[33] = test system: M14; test: Growth inhibition of human M14 cells assessed as cell growth at 100 nM relative to untreated control; assay type: functional; conditions: read-out: Activity
[34] = test system: OVCAR-5; test: Growth inhibition of human OVCAR5 cells assessed as cell growth at 10 uM relative to untreated control; assay type: functional; conditions: read-out: Activity
[35] = biological target: DNA (cytosine-5)-methyltransferase 1 (Homo sapiens) (UniProt P26358); test: Inhibition of DNA methyltransferase activity in human PC3 cells at 2 uM after 3 days; assay type: cell-based; conditions: PC-3
DNA (cytosine-5)-methyltransferase 1 (Homo sapiens), sequence (P26358 whole entry): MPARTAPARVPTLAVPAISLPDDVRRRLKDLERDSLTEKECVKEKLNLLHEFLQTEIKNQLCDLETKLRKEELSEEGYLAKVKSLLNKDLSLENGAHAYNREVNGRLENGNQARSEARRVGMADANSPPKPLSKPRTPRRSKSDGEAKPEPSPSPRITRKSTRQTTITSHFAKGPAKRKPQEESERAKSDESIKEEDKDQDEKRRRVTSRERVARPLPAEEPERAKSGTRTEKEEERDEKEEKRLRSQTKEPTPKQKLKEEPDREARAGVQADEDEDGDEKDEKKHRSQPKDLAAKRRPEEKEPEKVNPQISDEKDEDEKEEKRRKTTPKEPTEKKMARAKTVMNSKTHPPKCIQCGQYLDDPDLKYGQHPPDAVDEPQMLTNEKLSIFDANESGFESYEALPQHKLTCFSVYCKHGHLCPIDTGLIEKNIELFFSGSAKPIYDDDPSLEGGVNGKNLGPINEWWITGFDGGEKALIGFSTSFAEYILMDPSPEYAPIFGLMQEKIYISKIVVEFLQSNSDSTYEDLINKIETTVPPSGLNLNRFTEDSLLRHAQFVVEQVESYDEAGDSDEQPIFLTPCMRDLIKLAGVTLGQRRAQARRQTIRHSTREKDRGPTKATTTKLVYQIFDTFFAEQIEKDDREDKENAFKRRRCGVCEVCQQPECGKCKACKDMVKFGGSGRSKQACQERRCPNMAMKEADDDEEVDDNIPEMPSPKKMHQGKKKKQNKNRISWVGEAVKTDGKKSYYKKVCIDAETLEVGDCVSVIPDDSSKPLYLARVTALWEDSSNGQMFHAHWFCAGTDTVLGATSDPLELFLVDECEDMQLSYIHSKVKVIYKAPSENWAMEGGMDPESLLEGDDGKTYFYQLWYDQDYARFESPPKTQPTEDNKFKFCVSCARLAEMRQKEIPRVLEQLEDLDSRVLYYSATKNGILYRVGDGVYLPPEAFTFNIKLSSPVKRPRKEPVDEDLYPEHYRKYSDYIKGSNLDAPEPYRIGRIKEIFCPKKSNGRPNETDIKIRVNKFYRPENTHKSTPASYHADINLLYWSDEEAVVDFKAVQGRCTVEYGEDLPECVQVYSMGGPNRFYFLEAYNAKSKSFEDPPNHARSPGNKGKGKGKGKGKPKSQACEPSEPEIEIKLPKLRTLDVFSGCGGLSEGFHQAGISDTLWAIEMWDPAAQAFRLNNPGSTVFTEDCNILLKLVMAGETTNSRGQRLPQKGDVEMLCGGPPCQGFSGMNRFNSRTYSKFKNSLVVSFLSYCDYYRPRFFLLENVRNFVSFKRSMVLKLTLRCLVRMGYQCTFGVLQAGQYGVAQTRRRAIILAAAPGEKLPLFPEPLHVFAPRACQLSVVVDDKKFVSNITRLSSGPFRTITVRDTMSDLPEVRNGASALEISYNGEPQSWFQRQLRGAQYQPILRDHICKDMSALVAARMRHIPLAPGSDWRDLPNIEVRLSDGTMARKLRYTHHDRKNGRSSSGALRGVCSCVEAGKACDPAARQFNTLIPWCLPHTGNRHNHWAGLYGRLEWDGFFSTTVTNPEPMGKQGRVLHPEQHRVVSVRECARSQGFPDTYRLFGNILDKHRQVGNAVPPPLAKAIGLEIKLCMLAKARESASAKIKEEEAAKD
Procedure, shortened: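 PC-3 cells in complete growth medium treated 3 days with compound, then harvested. Nuclear extracts prepared by kit protocol, and DNMT activity measured with a commercial DNMT activity kit against untreated cells. Mean of three independent experiments ± SEM.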

[36] = test system: SW-620; test: Growth inhibition of human SW620 cells assessed as cell growth at 1 uM relative to untreated control; assay type: functional; conditions: read-out: Activity
[37] = test system: UO-31; test: Growth inhibition of human UO31 cells assessed as cell growth at 10 nM relative to untreated control; assay type: functional; conditions: read-out: Activity
[38] = test system: U-251; test: Growth inhibition of human U251 cells assessed as cell growth at 100 nM relative to untreated control; assay type: functional; conditions: read-out: Activity
[39] = test system: PC-3; test: Growth inhibition of human PC3 cells assessed as cell growth at 100 nM relative to untreated control; assay type: functional; conditions: read-out: Activity
[40] = test system: UO-31; test: Growth inhibition of human UO31 cells assessed as cell growth at 1 nM relative to untreated control; assay type: functional; conditions: read-out: Activity
[41] = test system: HCC 2998; test: Growth inhibition of human HCC2998 cells assessed as cell growth at 1 uM relative to untreated control; assay type: functional; conditions: read-out: Activity; procedure, shortened: as §1
[42] = test system: DU-145; test: Growth inhibition of human DU145 cells assessed as cell growth at 10 nM relative to untreated control; assay type: functional; conditions: read-out: Activity; procedure, shortened: as §1
[43] = read-out: LC50 (the source's name)

Q: For `COc1ccc2c(c1)[nH]c1c(C)c(OS(=O)(=O)c3cccc4c(N(C)C)cccc34)ccc12`, which growth at 1 µM [1] is on record?
A: Its growth at 1 µM is 1%.

Q: And the growth at 10 µM [2]?
A: The growth at 10 µM was 26%.

Q: What about the growth at 10 µM [3] of the same molecule?
A: Its growth at 10 µM is 14%.

Q: What about the growth at 0.01 µM [4] of the same molecule?
A: Its growth at 0.01 µM is 106%.

Q: And the growth at 10 µM [5]?
A: The growth at 10 µM was 29%.

Q: And the growth at 0.001 µM [6]?
A: Its growth at 0.001 µM is 115%.

Q: What about the growth at 0.001 µM [7] of the same molecule?
A: Its growth at 0.001 µM is 103%.

Q: And the growth at 0.1 µM [8]?
A: The growth at 0.1 µM was 59%.

Q: What about the growth at 10 µM [9] of the same molecule?
A: The growth at 10 µM was -1%.

Q: What about the growth at 0.1 µM [10] of the same molecule?
A: Its growth at 0.1 µM is 88%.

Q: And the growth at 10 µM [11]?
A: Its growth at 10 µM is 35%.

Q: What about the GI50 [12] of the same molecule?
A: The GI50 was 3.71 µM.

Q: And the TGI [12]?
A: The TGI was over 100 µM.

Q: And the CC50 [12, 43]?
A: Its CC50 is over 100 µM.

Q: And the growth at 1 µM [13]?
A: The growth at 1 µM was -35%.

Q: And the growth at 1 µM [14]?
A: The growth at 1 µM was 59%.

Q: What about the Activity [15] of the same molecule?
A: Its Activity is “Active”.

Q: And the growth at 10 µM [16]?
A: Its growth at 10 µM is 19%.

Q: And the Activity [17]?
A: Its Activity is “Active”.

Q: And the growth at 1 µM [18]?
A: Its growth at 1 µM is 101%.

Q: What about the growth at 10 µM [19] of the same molecule?
A: Its growth at 10 µM is 13%.

Q: And the growth at 1 µM [20]?
A: Its growth at 1 µM is -30%.

Q: What about the growth at 10 µM [21] of the same molecule?
A: Its growth at 10 µM is -1%.

Q: And the GI50 [22]?
A: The GI50 was 4.32 µM.

Q: And the TGI [22]?
A: The TGI was over 100 µM.

Q: And the CC50 [22, 43]?
A: The CC50 was over 100 µM.

Q: What about the growth at 1 µM [23] of the same molecule?
A: Its growth at 1 µM is 5%.

Q: And the growth at 1 µM [24]?
A: The growth at 1 µM was 20%.

Q: What about the growth at 1 µM [25] of the same molecule?
A: Its growth at 1 µM is 30%.

Q: And the growth at 0.01 µM [26]?
A: The growth at 0.01 µM was 95%.

Q: And the growth at 0.1 µM [27]?
A: Its growth at 0.1 µM is 91%.

Q: What about the GI50 [28] of the same molecule?
A: The GI50 was 4.08 µM.

Q: And the TGI [28]?
A: The TGI was over 100 µM.

Q: And the CC50 [28, 43]?
A: The CC50 was over 100 µM.

Q: What about the growth at 1 µM [29] of the same molecule?
A: The growth at 1 µM was 28%.

Q: What about the GI50 [30] of the same molecule?
A: The GI50 was 27.6 µM.

Q: What about the TGI [30] of the same molecule?
A: The TGI was over 100 µM.

Q: What about the CC50 [30, 43] of the same molecule?
A: The CC50 was over 100 µM.

Q: What about the growth at 0.01 µM [31] of the same molecule?
A: The growth at 0.01 µM was 101%.

Q: What about the growth at 0.1 µM [32] of the same molecule?
A: Its growth at 0.1 µM is 92%.

Q: What about the growth at 0.1 µM [33] of the same molecule?
A: Its growth at 0.1 µM is 100%.

Q: And the growth at 10 µM [34]?
A: Its growth at 10 µM is 33%.

Q: What about the Activity [35] of the same molecule?
A: Its Activity is “Active”.

Q: What about the growth at 1 µM [36] of the same molecule?
A: Its growth at 1 µM is 24%.

Q: What about the growth at 0.01 µM [37] of the same molecule?
A: The growth at 0.01 µM was 92%.

Q: And the growth at 0.1 µM [38]?
A: Its growth at 0.1 µM is 92%.

Q: And the growth at 0.1 µM [39]?
A: Its growth at 0.1 µM is 96%.

Q: What about the growth at 0.001 µM [40] of the same molecule?
A: The growth at 0.001 µM was 94%.

Q: And the growth at 1 µM [41]?
A: The growth at 1 µM was 52%.

Q: And the growth at 0.01 µM [42]?
A: Its growth at 0.01 µM is 107%.
